aSyn UTR inh – MLPCN primary screen, SNCA 5' untranslated region; alpha-synuclein 5'UTR reporter, inhibitor activity; inhibition, % (tested at 7.5 µM); 300,000 tested, 0.82% active; AID 1813, 2009; in the data active = inhibition above about 60%; inconclusive = no clear call, values can overlap the other calls;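 also: H4 neuroglioblastoma cells stably carrying SNCA 5'UTR luciferase fusion; 0% = DMSO wells and 100% = positive control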
T cruzi repl – inhibitors of intracellular T. cruzi growth, primary screen, luminescence, NIH3T3 host cells; 300,000 tested, 1.4% active; T. cruzi beta-gal in NIH3T3, 90 h; inhibition, % (concentration not given with the values);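 active = mean inhibition across valid replicates above about 55%, limit read from the data; inconclusive = mean below that limit but half or more replicates reach it; inactive = mean below it, under half of replicates reach it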;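 also: signal also drops with host cell toxicity which is not excluded here; 0% = plate median of DMSO wells and 100% = zero luminescence signal; higher percent means less beta-gal luminescence so fewer parasites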
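Assay system: NIH/3T3 host cells with β-galactosidase reporter T. cruzi; input: 5,000 host fibroblasts per well; compound: single 50 nL compound addition per well in DMSO; timing: ≥90 h infection period, 3 h prior cell attachment; measured by: GalScreen β-gal luminescence, detergent lysis, 60 min; evaluation: percent inhibition of parasite-derived β-gal signal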
SKKanGAS inh – S. pyogenes SKKanGAS growth inhibitors in kanamycin, primary screen, streptokinase expression inhibitor project, SKKanGAS strain, BacTiter-Glo luminescence | 6 h | inhibition, % at 7.5 µM | 300,000 tested, 1.3% active;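 active = mean replicate score, as percent of positive control median, at least 50; inconclusive = mean below 50 but one replicate at or above 50; inactive = mean and every replicate below 50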;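 also: strain carries kanamycin resistance gene driven by streptokinase promoter and grows in 40 µg/ml kanamycin; loss of luminescence reflects streptokinase promoter inhibition or plain growth inhibition; 0% = median of DMSO wells and 100% = positive control at its reference dose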
CSC inhib – cancer stem cell viability inhibitors, primary screen, luminescence; cancer stem cell-like cells viability; inhibition, % at 7.5 µM; 300,000 tested, 1.1% active; AID 2717, 2010; in the data active = inhibition above about 75%; inconclusive = no clear call, values can overlap the other calls; tested in HMLE shEcad cells
Mdm2-MdmX inh – inhibitors of human Mdm2-MdmX association, primary screen, cell-based, luminescence, split luciferase, SaOS-2, uHTS | Protein Mdm4 (Homo sapiens) + E3 ubiquitin-protein ligase Mdm2 (Homo sapiens), … | SaOS-2 split-luciferase Mdm2/MdmX complementation | inhibition, % at 8 µM | 330,000 tested, 3% active | AID 485346, 2010;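 active = inhibition of at least 50% at 8 µM in the primary screen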
* hit, by the source's call; ? = inconclusive; · = no result given. This is a sample that favours compounds with a hit; in the whole collection about 5.4% have one here.

SMILES | aSyn UTR inh | T cruzi repl | SKKanGAS inh | CSC inhib | Mdm2-MdmX inh
CCOC(=O)c1c(C)[nH]c(C(=O)N/N=C\c2ccccc2O)c1C | 87* | -5 | 15 | 79* | ·
O=c1c2ccccc2oc2cc(-c3ccc4[nH]ccc4c3)ccc12 | -97 | -5 | 57* | 83* | -59
Cn1c(NCc2ccccc2)nc2c1c(=O)n(Cc1ccc(Br)cc1)c(=O)n2C | 52 | -2 | 47 | 2 | 20
CN(CCc1ccccn1)C1CCCN(S(=O)(=O)c2ccc(F)c(Cl)c2)C1 (centres undefined) | 4 | 72* | -12 | 8 | -1
CCc1ccccc1NC(=S)N(Cc1ccc(OC)cc1)CC1CCC(C(=O)O)CC1 (centres undefined) | 1 | -5 | -3 | -8 | 19
C[C@@]12C(=O)Nc3ccc(F)cc3C(=O)N1[C@H]1c3cc(Br)ccc3OC[C@@H]1[C@@H]2c1ccccc1 | · | · | · | 41 | 37
Cc1n[nH]c(C)c1C(=O)CC1(O)C(=O)N(Cc2ccccc2)c2ccc(Br)cc21 (centres undefined) | 10 | 16 | 4 | -7 | -28
CC(=O)NNS(=O)(=O)c1ccc(-c2cc(C(F)(F)F)n(C)n2)s1 | -3 | 3 | -2 | -3 | -9
Cc1ccc2c(c1)=C(c1sc(N(C)c3ccc(O)cc3)nc1O)C(=O)N=2 | -68 | 21 | 80* | 31 | 20
Oc1ccc(Nc2nc(-c3ccc4ccccc4c3)cs2)cc1 | -210 | -3 | 53* | 134* | -88
Cc1cc([N+](=O)[O-])nn1Cc1ccc(C(=O)N/N=C/c2ccc(O)cc2O)cc1 | 29 | -7 | 2 | 117* | 50
O=C1NC(Cc2ccc(O)cc2)c2nc3ccccc3c(=O)n2-c2cc(Cl)ccc21 (centres undefined) | · | · | · | -22 | 3
CCN(CC(=O)Nc1c(F)cccc1F)C(=O)c1ccc(S(=O)(=O)N2CCCC2)cc1 | -2 | -5 | -7 | 5 | 21
CN(CC(=O)Nc1ccccc1Cl)C(=O)Cn1cc(C(F)(F)F)ccc1=O | · | · | · | · | -34
Cc1ccccc1-n1c(SCC(=O)N/N=C/c2c(C)nn(-c3ccccc3)c2C)nc2ccccc2c1=O | ? | 56* | 32 | 28 | 48
O=C(c1ccc([N+](=O)[O-])s1)N1CCc2ccccc2C1 | 4 | 84* | -20 | -4 | -10
O=C(c1ccco1)N(CCCN1CCOCC1)c1nc(-c2ccc(Cl)cc2)cs1 | -12 | 67* | -4 | 6 | 14
O=C(NNC(=O)c1ccc(Br)o1)c1csc(N2CCOCC2)n1 | · | · | · | · | -14
O=C(NCCOc1ccccc1)c1cccc2c1C(=O)c1ccc(Cl)cc1S2(=O)=O | · | · | · | -13 | 16
CCOc1ccc2nc(N3C(=O)/C(=C/c4ccc(Cl)cc4)NC3=S)sc2c1 | -73 | -7 | 96* | · | ·
O=C(CN1C(=O)COc2ccccc21)N1CCN(C2CCCCC2)CC1 | 3 | -7 | 4 | · | 5
Cc1ccc(N=Cc2c(C)[nH]n(-c3nc4ccccc4[nH]3)c2=O)cc1 | 23 | -18 | 66* | 95* | 30
O=C(Cc1cccs1)NNC(=S)NC(=O)c1ccc(F)c(F)c1 | -5 | -17 | 29 | 17 | 11
CCN(CC)c1ccc2cc(S(=O)(=O)c3ccc(Cl)cc3)c(=O)oc2c1 | -15 | 41 | 5 | 99* | 12
Cc1c2c(n3c(nc4ccccc43)c1C#N)N(CCCN(C)C)CC2 | 12 | 63* | -5 | -14 | 13
SMILES | aSyn UTR inh | T cruzi repl | SKKanGAS inh | CSC inhib | Mdm2-MdmX inh
COc1cccc2c(=O)cn[nH]c12 | 3 | 7 | 5 | -4 | 14
Cc1ccc(C(=O)C2=C(O)C(=O)N(Cc3ccco3)C2c2cccc(Br)c2)o1 (centres undefined) | -5 | -5 | 52* | -1 | 25
CCC(C)C(=O)Nc1nc(C)c(-c2csc(Nc3ccc(Cl)cc3)n2)s1 (centres undefined) | -31 | 58* | 22 | 34 | 21
COc1ccccc1/C=C(/C(=O)OCC(=O)Nc1cc(C)ccc1C)c1ccccc1 | 8 | 13 | 55* | 21 | 20
O=C(Nc1ccccc1F)c1ccc([N+](=O)[O-])s1 | -115 | 65* | 14 | 5 | 29
COc1ccc(-c2nnc(SCc3ccc(C(=O)O)cc3)n2C)cc1OC | 9 | -4 | 0 | -27 | -21
O=C(Nc1ccccc1)c1cccc(S(=O)(=O)NCc2ccco2)c1 | 1 | 1 | -43 | 6 | 6
Cc1nn(-c2ccccc2)c(C)c1NS(=O)(=O)c1ccccc1 | 37 | 13 | -11 | 5 | -27
COc1ccc(C(=O)N/N=C(\c2ccccc2)c2ccccn2)cc1 | 107* | ? | -6 | 50 | ·
CC(=O)c1ccc(NC(=O)C(C)N2CCN(C/C=C/c3ccccc3)CC2)cc1 (centres undefined) | 11 | 39 | -14 | 0 | 27
COc1ccc(/C=N/Nc2cc(OC)ncn2)cc1 | 19 | -21 | 3 | 23 | ·
Cc1ccc(C(=O)NC(=S)Nc2ccc(CN3CCCCC3)cc2)c(C)c1 | -13 | 60* | -3 | 53 | -5
CC(C)(C)c1ccc(OCCNC(=O)c2ncn[nH]2)cc1 | 16 | 1 | 0 | 32 | 1
O=C(CCc1ccccc1)NNC(=S)NC(=O)c1ccc(Cl)cc1 | -24 | -47 | 61* | 4 | 29
COc1ccc(CN(C)CCc2ccccn2)cc1OC | 11 | · | -18 | 12 | 8
O=C(NCc1cccnc1)c1ccc(S(=O)(=O)N2CCCCC2)cc1 | 20 | -7 | -5 | -12 | 26
CC1CCN(c2nc(N3CCCCC3)nc(N3CCCCC3)n2)CC1 | -6 | 11 | 56* | -14 | -29
CC1C(=O)C(C)C(c2cc(Cl)ccc2O)NC1c1cc(Cl)ccc1O (centres undefined) | 28 | 32 | 74* | 48 | 39
Cc1oc(-c2ccccc2F)nc1CS(=O)(=O)CC(=O)NCCCN1CC(C)CC(C)C1 (centres undefined) | 7 | 2 | -4 | -5 | -32
Oc1c(Cl)cc(CN2CCCCC2)c2cccnc12 | 38 | 53 | 24 | 87* | 46
COc1cc(/C=C2\SC(=Nc3cccnc3)NC2=O)cc(OC)c1OC | 4 | 19 | 50* | 50 | 16
C/C(=N/NC(=O)c1ccc(-c2ccccc2)cc1)c1cc(O)cc(O)c1 | · | · | · | 96* | 7
CC1CCCN(S(=O)(=O)c2cccc(C(=O)NCC3CCCO3)c2)C1 (centres undefined) | · | · | · | -10 | -9
C#CCOCCOCCOCCNc1nc(N2CCN(C(=O)[C@H](CCC(=O)O)n3cc(C(N)CC(C)C)nn3)CC2)nc(N2CCN(C(=O)[C@H](Cc3ccc(O)cc3)n3cc(C(N)[C@H](C)CC)nn3)CC2)n1 (some centres undefined) | 6 | -10 | 3 | 4 | 4

Assay outcomes: PubChem BioAssay, several laboratories
